ChEMBL document CHEMBL1275331, “Discovery of a novel 5-HT(3) antagonist/5-HT(1A) agonist 3-amino-5,6,7,8-tetrahydro-2-{4-[4-(quinolin-2-yl)piperazin-1-yl]butyl}quinazolin-4(3H)-one (TZB-30878) as an orally bioavailable agent for irritable bowel syndrome” (J Med Chem, 2010)

Legend:
[1] = target: T1, 5-hydroxytryptamine receptor 1A (Homo sapiens, UniProt P08908); experiment: Displacement of [3H]8-OH-DPAT from human 5HT1A receptor expressed in CHO cells by liquid scintillation counting; type: cell-based
T1 sequence (P08908 whole entry): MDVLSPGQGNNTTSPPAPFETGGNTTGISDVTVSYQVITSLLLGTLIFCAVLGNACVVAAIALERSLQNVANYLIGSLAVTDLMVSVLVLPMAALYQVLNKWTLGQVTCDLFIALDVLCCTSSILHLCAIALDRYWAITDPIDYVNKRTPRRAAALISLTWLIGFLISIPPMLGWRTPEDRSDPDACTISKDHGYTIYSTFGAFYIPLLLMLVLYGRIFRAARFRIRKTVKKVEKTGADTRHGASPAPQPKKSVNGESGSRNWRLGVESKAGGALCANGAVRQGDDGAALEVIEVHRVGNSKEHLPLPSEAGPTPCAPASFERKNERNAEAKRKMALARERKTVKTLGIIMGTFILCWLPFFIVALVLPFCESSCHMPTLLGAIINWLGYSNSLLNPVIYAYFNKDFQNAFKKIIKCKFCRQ
In short: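 CHO-cell membranes with human 5-HT1A were incubated with 0.25 nmol/L [3H]8-OH-DPAT (final) for 60 min at 27 °C. Buffer: 50 mM Tris-HCl, 10 mM MgSO4, 0.5 mM EDTA, 0.1% ascorbic acid, pH 7.4. Compound came from 270 μmol/L DMSO stock, diluted in buffer. Filtration was through GF/C presoaked in 0.3% polyethyleneimine, with two cold Tris washes. Run in duplicate or triplicate; percent inhibition of binding calculated.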

[2] = target: T2, 5-hydroxytryptamine receptor 3A (Homo sapiens, UniProt P46098); experiment: Displacement of [3H]BRL-43694 from human 5HT3 receptor expressed in HEK293 cells by liquid scintillation counting; type: cell-based
T2 sequence (P46098 whole entry): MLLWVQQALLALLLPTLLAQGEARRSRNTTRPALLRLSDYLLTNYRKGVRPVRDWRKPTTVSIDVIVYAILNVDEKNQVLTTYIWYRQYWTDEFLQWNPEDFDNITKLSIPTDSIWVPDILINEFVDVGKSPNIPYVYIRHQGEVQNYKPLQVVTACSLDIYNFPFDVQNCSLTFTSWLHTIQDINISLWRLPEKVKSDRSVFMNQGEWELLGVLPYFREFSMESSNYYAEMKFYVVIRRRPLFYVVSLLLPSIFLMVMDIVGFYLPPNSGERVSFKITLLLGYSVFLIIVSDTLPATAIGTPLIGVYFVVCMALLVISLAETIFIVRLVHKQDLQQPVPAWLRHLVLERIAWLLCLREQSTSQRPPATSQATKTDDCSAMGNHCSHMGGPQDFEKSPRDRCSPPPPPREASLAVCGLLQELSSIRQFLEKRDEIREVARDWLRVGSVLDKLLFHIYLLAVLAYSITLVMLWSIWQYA
In short: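 HEK-293 membranes expressing human 5-HT3 were incubated with 0.5 nmol/L [3H]BRL-43694 (final) for 60 min at 25 °C. Buffer: 50 mM Tris-HCl, 5 mM MgCl2, 1 mM EDTA, pH 7.5. Compound came from 270 μmol/L DMSO stock, diluted in buffer. Filtration was through GF/B presoaked in 0.5% polyethyleneimine, with two cold Tris washes. Run in duplicate or triplicate; percent inhibition calculated.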

[3] = Drug level in Sprague-Dawley rat blood at 3 mg/kg, po after 8 hrs by HPLC analysis; type: ADME, organism-based; design: dose 3 mg/kg, route oral; settings: whole blood, read-out: Drug uptake
In short: (§1)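 Total compound concentration was measured in brain and blood at 2, 4 and 8 h after a single oral 3 mg/kg dose. Brain/blood ratio was also derived. Values are mean ± SD of three rats.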

[4] = Ratio of drug level in brain to blood in Sprague-Dawley rat at 3 mg/kg, po after 4 hrs; type: ADME, organism-based; design: dose 3 mg/kg, route oral
In short: (§2)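 Rats dosed 3 mg/kg orally; total compound levels measured in brain and blood at 2, 4 and 8 h, brain/blood ratio derived. Mean ± SD of three rats.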

[5] = Ratio of drug level in brain to blood in Sprague-Dawley rat at 3 mg/kg, po after 8 hrs; type: ADME, organism-based; design: dose 3 mg/kg, route oral; in short: as §2
[6] = Drug level in Sprague-Dawley rat blood at 3 mg/kg, po after 4 hrs by HPLC analysis; type: ADME, organism-based; design: dose 3 mg/kg, route oral; settings: whole blood, read-out: Drug uptake; in short: as §1
[7] = Drug level in Sprague-Dawley rat brain at 3 mg/kg, po after 4 hrs by HPLC analysis; type: ADME, organism-based; design: dose 3 mg/kg, route oral; settings: read-out: Drug uptake; in short: as §1
[8] = Drug level in Sprague-Dawley rat brain at 3 mg/kg, po after 8 hrs by HPLC analysis; type: ADME, organism-based; design: dose 3 mg/kg, route oral; settings: read-out: Drug uptake; in short: as §1
[9] = Drug level in Sprague-Dawley rat blood at 3 mg/kg, po after 2 hrs by HPLC analysis; type: ADME, organism-based; design: dose 3 mg/kg, route oral; settings: whole blood, read-out: Drug uptake; in short: as §1
[10] = Ratio of drug level in brain to blood in Sprague-Dawley rat at 3 mg/kg, po after 2 hrs; type: ADME, organism-based; design: dose 3 mg/kg, route oral; in short: as §2
[11] = Drug level in Sprague-Dawley rat brain at 3 mg/kg, po after 2 hrs by HPLC analysis; type: ADME, organism-based; design: dose 3 mg/kg, route oral; settings: read-out: Drug uptake; in short: as §1
[12] = target: T3, 5-hydroxytryptamine receptor 3A (Cavia porcellus) (UniProt O70212); experiment: Inhibition of 5HT3 receptor-mediated contraction of guinea pig ileum at 1 umol/L after 20 mins relative to control; type: tissue-based
T3 sequence (whole entry): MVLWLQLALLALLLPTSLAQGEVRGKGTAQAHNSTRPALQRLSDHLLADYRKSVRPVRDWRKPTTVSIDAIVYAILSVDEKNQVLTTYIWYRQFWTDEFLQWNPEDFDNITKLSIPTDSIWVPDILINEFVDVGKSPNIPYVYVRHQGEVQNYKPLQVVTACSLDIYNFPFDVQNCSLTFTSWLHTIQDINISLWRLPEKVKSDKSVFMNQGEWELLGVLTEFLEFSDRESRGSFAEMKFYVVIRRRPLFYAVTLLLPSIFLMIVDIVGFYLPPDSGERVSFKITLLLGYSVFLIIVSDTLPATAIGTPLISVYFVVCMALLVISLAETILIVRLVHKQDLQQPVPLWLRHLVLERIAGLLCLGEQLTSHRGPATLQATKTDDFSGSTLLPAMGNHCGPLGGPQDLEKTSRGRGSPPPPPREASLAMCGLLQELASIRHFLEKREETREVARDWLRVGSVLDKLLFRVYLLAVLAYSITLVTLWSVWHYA
In short: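 Ileum strips in Tyrode solution at 37 °C, gassed 5% CO2/95% O2, isotonic contractions under 1 g load. After at least 3 stable contractions to 10 μM 2-methyl-5-HT, tissue exposed to compound or DMSO vehicle for 20 min, then 10 μM 2-methyl-5-HT re-added; contraction expressed as % inhibition of control.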

SMILES	IC50 [1] [nM]	IC50 [2] [nM]	also measured
Nn1c(CCCCN2CCN(c3ccc4ccc(O)cc4n3)CC2)nc2c(c1=O)CCCC2	46.6	55.2	
Cc1cccc2c(=O)n(N)c(CCCCN3CCN(c4ccc5ccccc5n4)CC3)nc12	< 10	15.6	
Nn1c(CN2CCN(c3ccc4ccccc4n3)CC2)nc2c(c1=O)CCCC2	> 100	86.6	
Nn1c(CCCCCN2CCN(c3ccc4ccccc4n3)CC2)nc2c(c1=O)CCCC2	7.6	> 100	
O=c1[nH]c(CCCCN2CCN(c3ccc4ccccc4n3)CC2)nc2c1CCCC2	6.2	24.6	
Nn1c(CCCCN2CCN(c3ccc4ccccc4n3)CC2)nc2ccc(F)cc2c1=O	< 10	99.4	
CC1CCc2c(nc(CCCCN3CCN(c4ccc5ccccc5n4)CC3)n(N)c2=O)C1 (stereo not drawn)	< 10	97.9	
Nn1c(CCCCN2CCN(c3ccc4ccccc4n3)CC2)nc2cc(F)ccc2c1=O	< 10	> 100	
Nn1c(CCCCN2CCN(c3ccc4ccccc4n3)CC2)nc2c(c1=O)CC(O)CC2 (stereo not drawn)	< 10	46.5	
Nn1c(CCCCN2CCN(c3nc4ccccc4c4c3CCC4)CC2)nc2c(c1=O)CCCC2	62.3	> 100	
Cc1sc2nc(SCCCN3CCN(c4nc5ccccc5c5ccccc45)CC3)n(N)c(=O)c2c1C	55.4	> 100	
Nn1c(CCCCN2CCN(c3ccc4ccccc4n3)CC2)nc2c(c1=O)CCC2	< 1	62.1	
Cc1sc2nc(SCCCN3CCN(c4ccc5c(n4)CCCC5)CC3)n(N)c(=O)c2c1C	6.1	> 100	
Nn1c(CCCCN2CCN(c3nc4ccccc4cc3O)CC2)nc2c(c1=O)CCCC2	96.4	52.6	
Nn1c(SCCCN2CCN(c3ccc4ccccc4n3)CC2)nc2sc3c(c2c1=O)CCCC3	< 10	41.4	
CC(=O)N1CCc2c(sc3nc(CCCCN4CCN(c5ccc6ccccc6n5)CC4)n(N)c(=O)c23)C1	< 10	22.1	concentration at 8 h [3]: 43.7 nM; Kp at 4 h [4]: 0.355; Kp at 8 h [5]: 0.307; concentration at 4 h [6]: 55.8 nM; concentration at 4 h [7]: 19.5 nM; concentration at 8 h [8]: 13.4 nM; concentration at 2 h [9]: 51 nM; Kp at 2 h [10]: 0.294; concentration at 2 h [11]: 15.1 nM
Nn1c(CCCN2CCN(c3ccc4ccccc4n3)CC2)nc2c(c1=O)CCCC2	90.4	> 100	
Nn1c(CCCCN2CCN(c3ccc4ccccc4n3)CC2)nc2cccc(F)c2c1=O	< 10	50.6	
Nn1c(SCCCN2CCN(c3ccc4ccccc4n3)CC2)nc2ccccc2c1=O	24.4	69.9	
Nn1c(SCCCN2CCN(c3ccc4ccccc4n3)CC2)nc2ncccc2c1=O	< 1	64.8	
Nn1c(CCN2CCN(c3ccc4ccccc4n3)CC2)nc2c(c1=O)CCCC2	> 100	> 100	
Cc1sc2nc(SCCCN3CCN(c4nc5ccccc5s4)CC3)n(N)c(=O)c2c1C	66.6	87.6	

SMILES	IC50 [1] [nM]	IC50 [2] [nM]	also measured
Nn1c(CCCCN2CCN(c3ccc4ccccc4n3)CC2)nc2cc(Cl)ccc2c1=O	18	> 100	
Cc1c(N2CCN(CCCCc3nc4c(c(=O)n3N)CCCC4)CC2)nc2ccccc2c1C	64.6	> 100	
Nn1c(CCCCN2CCN(c3ccc4ccccc4n3)CC2)nc2c(c1=O)CCCCC2	< 10	84.8	
Nn1c(CCCCN2CCN(c3ccc4ccccc4n3)CC2)nc2ccc(Cl)cc2c1=O	< 10	> 100	
Cc1cccc2nc(CCCCN3CCN(c4ccc5ccccc5n4)CC3)n(N)c(=O)c12	13.5	> 100	
Nn1c(SCCCN2CCN(c3ccc4ccccc4n3)CC2)nc2sc3c(c2c1=O)CCNC3	5.2	100	
Nn1c(CCCCN2CCN(c3nc4ccccc4c4c3CCCC4)CC2)nc2c(c1=O)CCCC2	> 100	> 100	
Nn1c(SCCCN2CCN(c3ccc4ccccc4n3)CC2)nc2cc([N+](=O)[O-])ccc2c1=O	1.3	> 100	
O=c1[nH]c(SCCCN2CCN(c3ccc4ccccc4n3)CC2)nc2sc3c(c12)CCCC3	> 100	44.2	
Cc1ccc2nc(CCCCN3CCN(c4ccc5ccccc5n4)CC3)n(N)c(=O)c2c1	< 10	45.6	
Nn1c(CCCCN2CCN(c3ccc4cc(O)ccc4n3)CC2)nc2c(c1=O)CCCC2	59.3	> 100	
Cc1cc2ccccc2nc1N1CCN(CCCCc2nc3c(c(=O)n2N)CCCC3)CC1	96	> 100	
CC1CCc2nc(CCCCN3CCN(c4ccc5ccccc5n4)CC3)n(N)c(=O)c2C1 (stereo not drawn)	< 10	48.3	
Cc1sc2nc(SCCCN3CCN(c4cc(C)c5ccccc5n4)CC3)n(N)c(=O)c2c1C	4.3	50.5	
Cc1sc2nc(SCCCN3CCN(c4ccc5ccccc5n4)CC3)[nH]c(=O)c2c1C	> 100	> 100	
Nn1c(CCCCN2CCN(c3ccc4ccccc4n3)CC2)nc2c(Cl)cccc2c1=O	< 10	83.1	
Nn1c(CCCCN2CCN(c3ccc4ccccc4n3)CC2)nc2cccc(Cl)c2c1=O	< 10	> 100	
Cc1sc2nc(CCCCN3CCN(c4ccc5ccccc5n4)CC3)n(N)c(=O)c2c1C	< 10	26.7	
Cc1sc2nc(SCCCN3CCN(c4ccc5ccccc5n4)CC3)n(N)c(=O)c2c1C	36.4	48.4	inhibition [12]: 41.9%
Nn1c(SCCCN2CCN(c3ccc4ccccc4n3)CC2)nc2cccnc2c1=O	< 1	61	
Cc1sc2nc(SCCCN3CCN(c4nc5ccccc5nc4-c4ccccc4)CC3)n(N)c(=O)c2c1C	> 100	> 100	
Cc1sc2nc(SCCCN3CCN(c4ccccn4)CC3)n(N)c(=O)c2c1C	4.2	> 100	
